Assay outcomes: PubChem BioAssay, several laboratories
This is a sample that favours compounds with a hit; in the whole collection about 1.8% have one here.
Runt-SMMHC FRET – inhibitors of human RUNX1 Runt domain binding to CBFb-SMMHC; Q01196+Q13951; inhibition, % at 20 µM; Cerulean-Runt/Venus-CBFb-SMMHC FRET ratio 530/480, 1 h; hit rate 0.74% among 220,000;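 active = mean inhibition across duplicate retests at 20 µM reaching about 50%, limit read from the data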;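 also: 0% = DMSO wells and 100% = wells with excess untagged CBFb-SMMHC; inhibitors lower the FRET ratio by blocking Runt binding to CBFb-SMMHC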
Target sequence (Q01196 whole entry, looked up, the tested form may be a part): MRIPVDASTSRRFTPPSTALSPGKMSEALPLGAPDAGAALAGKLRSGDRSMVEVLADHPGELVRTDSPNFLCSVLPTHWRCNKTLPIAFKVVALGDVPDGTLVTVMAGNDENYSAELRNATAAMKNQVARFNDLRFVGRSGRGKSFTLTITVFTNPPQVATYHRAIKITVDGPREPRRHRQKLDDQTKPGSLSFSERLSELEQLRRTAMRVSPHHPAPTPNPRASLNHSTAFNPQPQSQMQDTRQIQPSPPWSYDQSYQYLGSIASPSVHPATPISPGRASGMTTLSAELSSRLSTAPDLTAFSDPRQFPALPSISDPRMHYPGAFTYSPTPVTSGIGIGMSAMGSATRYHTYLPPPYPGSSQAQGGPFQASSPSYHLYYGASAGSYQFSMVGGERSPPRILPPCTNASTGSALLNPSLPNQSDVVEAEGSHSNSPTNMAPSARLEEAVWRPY
Target sequence (Q13951 whole entry, looked up, the tested form may be a part): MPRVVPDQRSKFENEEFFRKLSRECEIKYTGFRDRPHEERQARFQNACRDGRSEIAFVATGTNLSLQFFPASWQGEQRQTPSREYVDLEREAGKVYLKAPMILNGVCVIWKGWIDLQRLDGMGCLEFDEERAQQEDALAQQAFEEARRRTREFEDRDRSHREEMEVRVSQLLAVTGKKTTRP
RanGTP-Impb inh – inhibitors of RanGTP-importin-beta interaction, primary screen, biochemical, FRET, CFP-Ran, YFP-importin-beta, homogeneous. cell-free CFP-Ran/YFP-importin-beta FRET ratio. inhibition, % (test concentration not listed). hit rate 1.1% among 300,000;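 active = more than half of the replicate wells show a fall in the fluorescence ratio signal beyond about 16%, limit read from the data, passing the limit was not always enough; inconclusive = exactly half of the replicate wells pass the set limit; inactive = fewer than half of replicates pass the limit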;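 also: 0% = DMSO wells and 100% = Ran loaded with GDP instead of GTP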
Rce1 inhib – yeast Ras-converting enzyme inhibition; Q03530; calls only; yeast membranes, quenched prenylated peptide cleavage fluorescence; hit rate 0.27% among 290,000;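 active = fall in fluorescence gain of 50% or more versus controls, with final raw signal at or below 3038400; inconclusive = same 50% fall but final raw signal above 3038400; inactive = fall in fluorescence gain under 50%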;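 also: plate controls were neutral control wells for no effect and wells lacking membranes for full effect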
Runt-CBFb FRET – Runt domain-CBFb interaction inhibition | Q01196+Q13951 | Cerulean-Runt/Venus-CBFb FRET ratio 530/480, 1 h | hit rate 0.46% among 220,000 | inhibition, % at 20 µM;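 active = inhibition over about 50% at 20 µM in the single-dose screen, limit read from the data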;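 also: 0% = DMSO wells and 100% = excess unlabeled CBFb competitor control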
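test system = Cerulean-Runt domain fusion protein, energy donor | probe or stimulus = Venus-CBFb binding partner, 100 nM | incubation = two 1 h room-temperature incubations shielded from light | detection = fluorescence energy transfer, 422 nm excitation, 530/480 nm emission | measure = loss of energy transfer signal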
Platelet DG rel – modulates dense granule release in human platelets; human platelet-rich plasma, SFLLRN dense granule ATP release, luminescence; inhibition, %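 (compounds screened at 7.5 µM in platelet-rich plasma)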; hit rate 0.22% among 300,000;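 active = mean replicate score, as percent of positive control, at or above 50; inconclusive = mean below 50 but at least one replicate at or above 50; inactive = mean and every replicate below 50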
* hit, by the source's call; i = inactive; u = inconclusive; x = no result shown; + = active, no number.

SMILES | Runt-SMMHC FRET | RanGTP-Impb inh | Rce1 inhib | Runt-CBFb FRET | Platelet DG rel
COc1ccc(-c2nnc(-c3ccc(N)cc3)o2)cc1 | -4.0 | -7.7 | i | -0.1 | 10.6
N#Cc1cc2c(=O)n3ccccc3nc2n(Cc2ccco2)c1=NC(=O)c1ccco1 | x | 55.7* | i | 3.5 | -5.1
CCN(CC)c1ccc2cc(C(N)=O)c(=O)oc2c1 | 95.4* | 152.5* | i | 4.3 | 6.0
CN1C(=O)/C(=C/c2ccc3c(c2)OCO3)N=C1c1ccccc1 | 14.8 | 17.4* | i | 1.3 | 28.8
CCCc1nnc(NC(=O)OCC)s1 | -1.8 | -0.7 | i | -0.3 | -2.3
CCN(CC)c1ccc2cc(C=O)c(=O)oc2c1 | 60.5* | 125.6* | i | 17.4 | -7.0
CN(C)S(=O)(=O)c1ccc(N2CCCC2)c(C(=O)Nc2nc(-c3cc(F)ccc3F)cs2)c1 | -1.6 | 4.1 | i | -6.9 | 5.1
CCn1nc(NC(=O)Cc2ccc(OC)cc2)c2cc3cccc(C)c3nc21 | 82.5* | 24.2* | i | 82.1* | -4.7
CCOC(=O)c1ccccc1-c1csc(NS(=O)(=O)c2ccc(Cl)cc2)n1 | -3.6 | -1.3 | i | -0.2 | 2.6
COc1ccc(CCNC(=O)c2cc3c(=O)n4cccc(C)c4nc3n(Cc3ccco3)c2=N)cc1OC | x | 53.4* | i | x | 8.3
CCn1c(=O)cc(N2CCN(Cc3ccccc3)CC2)[nH]c1=O | x | u | i | x | 52.6*
Cc1cc(=O)oc2c3c(cc(OCC(=O)N4CCC(C(=O)O)CC4)c12)OC(C)(C)CC3 | x | -2.0 | + | x | -0.4
COCc1cc(C)nc2sc(C(=O)Nc3nccs3)c(N)c12 | -87.6 | -12.6 | i | 0.6 | -9.8
O=c1[nH]c(SCc2ccccc2)nc2c1cnn2-c1ccc(F)cc1 | -6.0 | 28.4* | i | 0.3 | -10.3
Cc1nc(N2CCN(C(=O)c3ccco3)CC2)c(C#N)c2c1CCCC2 | x | 4.6 | i | x | 3.8
COCC(=O)OC/C(O)=C(\C#N)c1nc2ccccc2[nH]1 | 7.0 | 6.2 | i | 2.8 | 9.0
CCN(CC(=O)NCc1ccc(F)cc1)C(=O)c1ccc(C)o1 | x | 0.4 | i | x | 0.4
CCn1cnc2cc(NCc3ccc(OC)cc3)ccc21 | 8.3 | 9.9 | i | 20.6 | 0.6
O=C(NC1CCOCC1)C1CCC(=O)N(CCc2ccc(Cl)cc2)C1 (stereo not given) | x | -0.4 | i | x | -20.7
OCC1(CCc2ccccc2)CCN(Cc2cc(F)ccc2-n2cccn2)CC1 | 5.6 | 2.3 | i | 1.3 | 10.1
Brc1ccc(Oc2ncc(CN3CCOCC3)s2)cc1 | -1.4 | -3.6 | i | 0.3 | -5.1
Cc1nn2cc(-c3ccc(Cl)cc3)nc2s1 | -3.8 | 1.2 | i | 2.3 | 12.3
CCC(=O)Nc1c(S(=O)(=O)c2ccccc2)c2nc3ccccc3nc2n1C(C)c1ccccc1 (stereo not given) | 75.5* | 4.3 | i | 29.3 | 7.2
CN(C)c1ccc(N/C=C/C(=O)c2ccc(F)cc2)cc1 | -24.0 | -2.4 | i | -3.1 | 95.3*
COC(=O)CSc1nc2sc3c(c2c(=O)n1C1CCCCC1)CCN(C)C3 | 32.5 | 26.3* | i | 12.9 | 2.1
SMILES | Runt-SMMHC FRET | RanGTP-Impb inh | Rce1 inhib | Runt-CBFb FRET | Platelet DG rel
O=C(NCc1ccc2c(c1)OCO2)c1ccc2c(c1)C(=O)N(Cc1cccnc1)C2=O | -0.3 | 24.7 | i | 2.3 | 5.2
COc1ccc(C2C(C(=O)c3cccs3)=C(O)C(=O)N2c2nncs2)cc1 (stereo not given) | 103.3* | -22.1 | i | 49.2 | -5.1
CN1CCOc2cc(S(=O)(=O)NCc3ccc(S(N)(=O)=O)cc3)ccc21 | x | -1.5 | i | x | -14.7
O=C(COc1ccccc1Cl)Nc1ccc(CN2CCCCC2)cc1 | -1.5 | 30.9* | i | -1.2 | 5.4
CC1CCCCC12NC(=O)N(CC(=O)NC(=O)NCc1ccco1)C2=O (stereo not given) | -2.2 | -2.6 | i | 1.0 | -0.5
Clc1ccc2nc(N3CCNCC3)nc(-c3ccccc3)c2c1 | 89.0* | 3.9 | i | 39.3 | 0.2
N/N=C(\Cc1cscn1)c1ccc(O)cc1O | -132.8 | -3.9 | i | -148.0 | 57.4*
COc1ccc(-c2nc(C#N)c(NC(C)c3ccccc3)o2)cc1OC (stereo not given) | -4.5 | 2.2 | u | -2.6 | 69.9*
CN(C)/C=C1\NC(=S)N(c2ccc(Cl)cc2)C1=O | 0.1 | 2.6 | x | 2.6 | -2.9
N#CCSc1nc2ccccc2c2nc3ccccc3n12 | -2.7 | -3.6 | i | -1.1 | -9.1
CCN(Cc1ccccc1)C(=O)CN1C(=O)COc2ccc(S(=O)(=O)NC3CCCC3)cc21 | x | 0.5 | i | x | 12.6
COc1ccc(OC)c(CCNC(=O)C2CCN(c3ncnc4c3nc3n4CCCCC3)CC2)c1 | x | -1.7 | i | x | 9.7
COc1ccc(/C(O)=C2/C(=O)C(=O)N(CCN3CCOCC3)C2c2ccccn2)cc1OC (stereo not given) | 11.8 | 29.0* | i | 1.2 | x
CCc1c(C)c(C#N)c2nc3ccccc3n2c1NC | x | 0.0 | i | x | 3.2
O=c1cc(N2CCN(Cc3ccccc3)CC2)[nH]c(=O)n1Cc1ccc(F)cc1 | -1.3 | 41.5* | i | 1.6 | 0.9
CCn1nc(NC(=O)c2ccccn2)c2cc3cc(C)ccc3nc21 | 82.2* | 89.2* | i | 47.9 | x
CC(=O)c1ccc(Nc2c3c(c(C#N)c4nc5ccccc5n24)CCC3)cc1 | 67.6* | 31.5* | i | 39.3 | 2.9
Cc1cc(NC(=O)NC(=O)c2ccccc2F)no1 | x | -2.2 | i | x | -13.8
Cc1ccc(C)c(-n2c(-c3ccco3)n[nH]c2=S)c1 | x | 15.4* | i | x | x
CSc1ccccc1NC(=O)c1cc2c(=O)n3ccccc3nc2s1 | x | 71.5* | i | x | -2.3
COc1ccc(OC)c(C2C(C(=O)Nc3nc4ccccc4s3)=C(C)NC3=C2C(=O)CCC3)c1 (stereo not given) | 142.4* | 7.7 | i | 21.6 | -11.9
O=C(O)c1ccc2c(c1)C(=O)/C(=C\c1ccco1)C2=O | 24.4 | -5.5 | i | 31.5 | -1.1
CCSc1nnc(NC(=O)CSc2nccn2-c2cc(C)cc(C)c2)s1 | -2.2 | 26.2* | i | -3.0 | 10.4
CC(N=C1CC(C)(C)CC(=O)/C1=C(/O)CCCN1C(=O)c2ccccc2C1=O)C(=O)O (stereo not given) | -0.7 | -2.0 | i | 1.7 | 9.6
Cc1ccc(S(=O)(=O)N2CCN(c3ncnc4sccc34)CC2)cc1 | x | 0.4 | i | x | -20.3
CN(C)Cc1cc(O)c(CN(C)C)cc1O | 69.3* | 1.4 | i | 4.3 | -5.7
